Assay [1] has as its target T1, GABA-A receptor; alpha-2/beta-3/gamma-2 (Homo sapiens, UniProt P18507+P28472+P47869).
T1 sequence (P18507 whole entry): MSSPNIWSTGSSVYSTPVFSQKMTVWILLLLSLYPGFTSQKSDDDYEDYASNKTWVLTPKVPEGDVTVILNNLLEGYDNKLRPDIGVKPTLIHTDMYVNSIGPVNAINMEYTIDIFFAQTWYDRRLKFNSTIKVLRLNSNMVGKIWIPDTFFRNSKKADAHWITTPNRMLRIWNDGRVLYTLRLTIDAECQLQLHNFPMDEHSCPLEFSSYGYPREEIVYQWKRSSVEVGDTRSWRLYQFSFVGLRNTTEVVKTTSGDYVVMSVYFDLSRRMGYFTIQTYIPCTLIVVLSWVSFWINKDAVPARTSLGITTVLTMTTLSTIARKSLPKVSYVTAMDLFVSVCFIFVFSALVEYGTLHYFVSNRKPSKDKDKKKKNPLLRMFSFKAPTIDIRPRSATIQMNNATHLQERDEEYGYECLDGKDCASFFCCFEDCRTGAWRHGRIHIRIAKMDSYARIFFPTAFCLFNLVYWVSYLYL
T1 sequence (P28472 whole entry): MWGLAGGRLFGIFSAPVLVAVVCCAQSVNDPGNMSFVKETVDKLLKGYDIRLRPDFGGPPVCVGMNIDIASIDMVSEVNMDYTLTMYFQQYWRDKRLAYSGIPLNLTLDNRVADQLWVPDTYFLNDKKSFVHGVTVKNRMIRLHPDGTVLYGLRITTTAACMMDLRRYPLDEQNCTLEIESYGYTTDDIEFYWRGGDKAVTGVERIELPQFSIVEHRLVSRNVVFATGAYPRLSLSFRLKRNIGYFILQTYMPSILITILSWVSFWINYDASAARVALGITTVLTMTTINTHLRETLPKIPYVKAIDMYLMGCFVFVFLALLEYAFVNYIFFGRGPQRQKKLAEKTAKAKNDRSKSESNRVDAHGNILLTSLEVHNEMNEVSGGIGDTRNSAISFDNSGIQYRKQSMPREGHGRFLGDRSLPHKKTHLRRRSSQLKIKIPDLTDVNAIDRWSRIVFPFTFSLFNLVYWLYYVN
T1 sequence (P47869 whole entry): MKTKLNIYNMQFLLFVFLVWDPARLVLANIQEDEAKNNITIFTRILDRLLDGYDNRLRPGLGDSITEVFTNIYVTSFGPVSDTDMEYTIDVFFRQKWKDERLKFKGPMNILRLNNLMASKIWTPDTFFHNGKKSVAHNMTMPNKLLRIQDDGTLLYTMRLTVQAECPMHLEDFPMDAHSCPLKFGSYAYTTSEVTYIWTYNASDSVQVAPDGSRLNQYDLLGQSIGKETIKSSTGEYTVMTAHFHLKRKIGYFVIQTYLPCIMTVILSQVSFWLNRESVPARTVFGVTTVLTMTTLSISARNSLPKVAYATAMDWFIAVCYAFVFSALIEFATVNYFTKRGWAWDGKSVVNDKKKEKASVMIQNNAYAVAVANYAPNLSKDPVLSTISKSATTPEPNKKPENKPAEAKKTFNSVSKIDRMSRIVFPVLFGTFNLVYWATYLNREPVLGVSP
Description: Binding affinity to human recombinant gamma-aminobutyric-acid (GABA) A receptor alpha-2-beta-3-gamma-2. Format: protein-complex assay.

The target in assay [2] is T2, GABA-A receptor; alpha-5/beta-3/gamma-2 (Homo sapiens, UniProt P18507+P28472+P31644).
T2 sequence (P18507 whole entry): T1 sequence (P18507 whole entry)
T2 sequence (P28472 whole entry): T1 sequence (P28472 whole entry)
T2 sequence (P31644 whole entry): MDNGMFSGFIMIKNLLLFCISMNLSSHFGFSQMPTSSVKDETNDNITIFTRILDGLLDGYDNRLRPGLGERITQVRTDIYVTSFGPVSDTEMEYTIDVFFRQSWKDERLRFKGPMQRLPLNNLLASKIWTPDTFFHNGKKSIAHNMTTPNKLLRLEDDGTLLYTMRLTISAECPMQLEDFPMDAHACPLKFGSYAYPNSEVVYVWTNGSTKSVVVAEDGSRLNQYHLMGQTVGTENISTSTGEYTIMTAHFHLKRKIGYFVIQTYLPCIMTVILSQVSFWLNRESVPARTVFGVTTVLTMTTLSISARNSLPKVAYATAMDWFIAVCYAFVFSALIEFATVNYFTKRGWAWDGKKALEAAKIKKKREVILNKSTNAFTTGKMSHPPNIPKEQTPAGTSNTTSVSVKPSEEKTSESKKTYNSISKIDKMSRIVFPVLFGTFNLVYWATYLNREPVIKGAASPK
Description: Binding affinity for human recombinant gamma-aminobutyric-acid (GABA) A receptor alpha-5-beta-3-gamma-2. It counts as protein-complex assay.

For assay [3], the target named is GABA-A receptor; alpha-6/beta-3/gamma-2 (Homo sapiens, UniProt P18507+P28472+Q16445). Kind of assay: Binding affinity for human recombinant gamma-aminobutyric-acid (GABA) A receptor alpha-6-beta-3-gamma-2. It counts as protein-complex assay. The essentials: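 Ltk⁻ cells expressing human α6β3γ2 were harvested by scraping into PBS, centrifuged at 3000g and resuspended in 10 mM KH₂PO₄/100 mM KCl (pH 7.4). Incubation was 1 h at 4 °C with filter harvest and scintillation counting.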
Sequence of GABA-A receptor; alpha-6/beta-3/gamma-2 (Q16445 whole entry, one chain of several): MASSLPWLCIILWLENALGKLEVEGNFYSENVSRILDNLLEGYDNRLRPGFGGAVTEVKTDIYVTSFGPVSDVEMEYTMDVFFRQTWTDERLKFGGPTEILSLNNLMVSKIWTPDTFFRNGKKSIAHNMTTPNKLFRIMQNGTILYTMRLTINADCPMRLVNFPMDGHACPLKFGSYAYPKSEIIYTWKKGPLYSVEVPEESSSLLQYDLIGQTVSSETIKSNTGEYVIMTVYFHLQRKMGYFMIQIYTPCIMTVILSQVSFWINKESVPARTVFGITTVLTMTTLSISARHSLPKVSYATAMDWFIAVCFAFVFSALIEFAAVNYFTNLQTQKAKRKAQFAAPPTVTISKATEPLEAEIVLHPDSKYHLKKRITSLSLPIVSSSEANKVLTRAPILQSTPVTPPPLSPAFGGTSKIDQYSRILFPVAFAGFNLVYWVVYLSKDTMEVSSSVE

Assay [4] concerns the target T3, GABA-A receptor; alpha-1/beta-3/gamma-2 (Homo sapiens, UniProt P14867+P18507+P28472).
T3 sequence (P14867 whole entry): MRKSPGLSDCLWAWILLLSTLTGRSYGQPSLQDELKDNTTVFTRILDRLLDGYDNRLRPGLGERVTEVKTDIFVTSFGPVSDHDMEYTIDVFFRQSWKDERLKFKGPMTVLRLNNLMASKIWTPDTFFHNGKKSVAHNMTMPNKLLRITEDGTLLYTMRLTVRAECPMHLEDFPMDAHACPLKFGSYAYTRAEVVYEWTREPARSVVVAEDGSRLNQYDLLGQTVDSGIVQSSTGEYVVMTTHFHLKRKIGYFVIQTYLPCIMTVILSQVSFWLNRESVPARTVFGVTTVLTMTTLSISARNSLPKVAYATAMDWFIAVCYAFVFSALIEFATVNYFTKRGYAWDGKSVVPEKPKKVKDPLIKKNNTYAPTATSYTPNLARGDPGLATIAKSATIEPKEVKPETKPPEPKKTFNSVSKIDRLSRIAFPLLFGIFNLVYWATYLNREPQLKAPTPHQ
T3 sequence (P18507 whole entry): T1 sequence (P18507 whole entry)
T3 sequence (P28472 whole entry): T1 sequence (P28472 whole entry)
Kind of assay: Binding affinity for human recombinant gamma-aminobutyric-acid (GABA) A receptor alpha-1-beta-3-gamma-2. Format: protein-complex assay.

Assay [5] concerns the target T4, GABA-A receptor; alpha-3/beta-3/gamma-2 (Homo sapiens, UniProt P18507+P28472+P34903).
T4 sequence (P18507 whole entry): T1 sequence (P18507 whole entry)
T4 sequence (P28472 whole entry): T1 sequence (P28472 whole entry)
T4 sequence (P34903 whole entry): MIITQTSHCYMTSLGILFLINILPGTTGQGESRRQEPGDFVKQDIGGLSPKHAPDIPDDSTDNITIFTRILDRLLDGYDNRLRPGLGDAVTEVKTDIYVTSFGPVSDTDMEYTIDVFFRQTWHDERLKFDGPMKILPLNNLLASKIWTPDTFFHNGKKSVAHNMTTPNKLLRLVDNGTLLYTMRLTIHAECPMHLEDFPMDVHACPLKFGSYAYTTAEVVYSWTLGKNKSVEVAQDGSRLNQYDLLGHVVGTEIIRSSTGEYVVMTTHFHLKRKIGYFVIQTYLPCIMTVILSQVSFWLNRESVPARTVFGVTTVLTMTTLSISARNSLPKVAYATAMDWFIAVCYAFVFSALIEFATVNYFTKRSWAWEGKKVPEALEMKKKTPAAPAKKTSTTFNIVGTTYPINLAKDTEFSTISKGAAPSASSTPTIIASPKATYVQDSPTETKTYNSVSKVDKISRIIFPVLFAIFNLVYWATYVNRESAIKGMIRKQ
Kind of assay: Binding affinity for human recombinant gamma-aminobutyric-acid (GABA) A receptor alpha-3-beta-3-gamma-2. It counts as protein-complex assay.

A short description of assay [6]: Selectivity ratio of alpha1 beta-3 gamma2 GABA A / BzR and alpha5 beta-3 gamma2 GABA A / BzR.

`CCCCCCCCOc1ccc2c(c1)c1c(CC)c(C(=O)OCC)ncc1n2C`: the inhibition constant (Ki) in assay [1], in assay [2], in assay [3], in assay [4] and in assay [5] was greater than 1000 nM throughout.
Consider `Clc1cc2c(cn1)[nH]c1ccccc12`, for which the Ki (commonly the dissociation constant of the complex between target and ligand, obtained from inhibition or displacement) in assay [1] is 125 nM; in assay [2] it was 1000 nM; in assay [3], greater than 10000 nM; in assay [4], 60.4 nM; in assay [5] it was 126 nM.
The corresponding values for `c1ccc2c(c1)[nH]c1cnc3c(nc4ccccn43)c12` are 228 nM, greater than 3000 nM, greater than 10000 nM, 105 nM and 284 nM.
The corresponding values for `CN1C(=O)CN=C(c2ccco2)c2cc(Cl)ccc21` are greater than 0.17 nM, greater than 0.44 nM, greater than 300 nM, greater than 0.23 nM and greater than 0.12 nM.
For the compound `CCOC(=O)c1ncn2c1[C@@H]1CCCN1C(=O)c1ccccc1-2`, the Ki was 1.6 nM in assay [2], greater than 300 nM in assay [3], 7.3 nM in assay [4] and 7.1 nM in assay [5]. Also, the Ratio in assay [6] stood at 4.6.
In the case of `Cc1nnc2n1-c1ccc(Cl)cc1C(c1ccccc1Cl)=NC2` [TRIAZOLAM], the Ki in assay [1] was 0.59 nM; in assay [3], greater than 10000 nM.
On to `c1cnc2c3[nH]cc4[nH]c5ccccc5c4c-3nc2c1`, for which the inhibition constant Ki in assay [1] is 118 nM; in assay [2], 1000 nM; in assay [3] it was greater than 10000 nM; in assay [4] it was 28 nM; in assay [5] it was 156 nM.
On to `c1ccc2c(c1)[nH]c1cnc3c4cccnc4[nH]c3c12`, for which the Ki in assay [1] was 11.5 nM; in assay [2], 200 nM; in assay [3], greater than 10000 nM; in assay [4], 2.2 nM; in assay [5] it was 16.3 nM.
For the compound `C#Cc1ccc(-n2[nH]c3c(cnc4ccccc43)c2=O)cc1`, the inhibitory constant (Ki) is 0.03 nM in assay [1], 0.17 nM in assay [2], 0.07 nM in assay [4] and 0.04 nM in assay [5].
For the compound `O=C1C2C=Nc3ccccc3C2=NN1c1ccccc1` (stereo not given) [CGS-8216], the Ki was determined as 0.08 nM in assay [1]; 0.25 nM in assay [2]; 17 nM in assay [3]; 0.05 nM in assay [4]; 0.12 nM in assay [5].
Take `O=C1CN=C(c2ccccc2[N+](=O)[O-])c2cc(Br)ccc2N1`: the inhibitory constant (Ki) was 31 nM in assay [1], 199 nM in assay [2], greater than 3000 nM in assay [3] and 52 nM in assay [5]. Further, the Ratio in assay [6] came to 0.08.
Take `CCOC(=O)c1[nH]cc2nc3ccc(OCc4ccc5ccccc5c4)cc3c-2c1CC`: the inhibition constant Ki in assay [1] is 291 nM; in assay [2] it was 270 nM; in assay [3], greater than 10000 nM; in assay [4], 183 nM; in assay [5], 300 nM.
The corresponding values for `COC(=O)c1cc2c(cn1)[nH]c1ccc(NCc3ccccc3)cc12` are 30.2 nM, 475 nM, greater than 10000 nM, 5.42 nM and 48.9 nM.
The corresponding values for `COCc1c(SC#N)[nH]cc2nc3ccc(OCc4ccccc4)cc3c1-2` are 82.6 nM, 159 nM, greater than 10000 nM, 25 nM and 58.8 nM.
For the compound `CN1C(=O)CN=C(C2CCC2)c2cc(F)ccc21`, the inhibition constant Ki in assay [1], in assay [2], in assay [3], in assay [4] and in assay [5] was greater than 300 nM throughout.
For `C#Cc1ccc2ncc3c(=O)n(-c4ccccc4)[nH]c3c2c1`, the inhibitory constant (Ki) turned out to be 0.06 nM in assay [1], 0.08 nM in assay [2], 0.08 nM in assay [4] and 0.02 nM in assay [5].
Turning to `[N-]=[N+]=Nc1ccc2c(c1)C(c1ccccc1N=[N+]=[N-])=NCC(=O)N2`, the Ki in assay [2] is 1640 nM; in assay [3], greater than 1000 nM; in assay [4], 2160 nM; in assay [5], 4620 nM. Moreover, in assay [6], the Ratio is 1.32.
`N#CSc1ccc2[nH]c3cnc(SC#N)cc3c2c1`: the Ki in assay [1] is 423 nM; in assay [2] it was 2910 nM; in assay [3], greater than 5000 nM; in assay [4] it was 13.6 nM.
In the same order, the values of `O=[N+]([O-])c1ccc2[nH]c3cnc([N+](=O)[O-])cc3c2c1` are 83.1 nM, 314 nM, greater than 50000 nM and 12.9 nM.
With `COc1ccc(-n2nc3c4cc(Cl)ccc4[nH]cc-3c2=O)cc1`, the inhibition constant (Ki) is 0.32 nM in assay [2], 1.9 nM in assay [3], 0.2 nM in assay [4] and 0.2 nM in assay [5].
On to `CN1C(=O)CN=C(c2ccccc2[N+](=O)[O-])c2cc([N+](=O)[O-])ccc21`, for which the inhibition constant (Ki) in assay [2] is 7.7 nM; in assay [3], greater than 10000 nM; in assay [4], 0.49 nM; in assay [5], 0.76 nM. In assay [6], the Ratio is 0.06.
As to `CN1Cc2c(C(=O)OC(C)(C)C)ncn2-c2ccc(N=[N+]=[N-])cc2C1=O`, the Ki in assay [1] came to 22.1 nM; in assay [5], 9.84 nM. The Ratio in assay [6] was 24.3.

These data come from ChEMBL document CHEMBL1132940, “Pharmacophore/receptor models for GABA(A)/BzR subtypes (alpha1beta3gamma2, alpha5beta3gamma2, and alpha6beta3gamma2) via a comprehensive ligand-mapping approach” (J Med Chem, 2000).
